Data taken from ChEMBL document CHEMBL5058577, “EUbOPEN Chemogenomics Library 2 (Multiplex)” (2022).

Tested on: Fibroblast
Test: Multiplex assay against human fibroblast
Format: toxicity, cell-based
Procedure, shortened: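 Cells were classed with CellPathfinder machine-learning gating, first as Hoechst high-intensity objects or normal cells, then (normal cells) as healthy, pyknosed or fragmented nuclei, and finally (pyknosed cells) as mitotic or apoptotic. Staining of live cells at seeding used Hoechst33342, BioTracker Green Microtubule Cytoskeleton Dye, MitoTracker Red and Annexin V Alexa Fluor 680, with imaging on a CQ1 microscope at 37°C and 5% CO2 after compound addition. Tubulin, mitochondrial-mass and membrane-permeability phenotypes are per cents of healthy-nucleus cells.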

[1] = 12 h, 1 µM, compound concentration 1 uM, replicate 1
[2] = 12 h, 1 µM, compound concentration 1 uM, replicate 2
[3] = 12 h, 10 µM, compound concentration 10 uM, replicate 1
[4] = 12 h, 10 µM, compound concentration 10 uM, replicate 2
[5] = 24 h, 1 µM, compound concentration 1 uM, replicate 1
[6] = 24 h, 1 µM, compound concentration 1 uM, replicate 2
[7] = 24 h, 10 µM, compound concentration 10 uM, replicate 1
[8] = 24 h, 10 µM, compound concentration 10 uM, replicate 2
[9] = 48 h, 1 µM, compound concentration 1 uM, replicate 1
[10] = 48 h, 1 µM, compound concentration 1 uM, replicate 2
[11] = 48 h, 10 µM, compound concentration 10 uM, replicate 1
[12] = 48 h, 10 µM, compound concentration 10 uM, replicate 2

## Cl.Cl.OCCOCCN1CCN(C(c2ccccc2)c2ccc(Cl)cc2)CC1 (stereo not drawn) [HYDROXYZINE HYDROCHLORIDE]
[1]
  Population Apoptotic (%): 43%
  Population Fragmented Nuclei (%): 11%
  Population Healthy Nuclei (%): 75%
  Population Hoechst High Intensity Objects (%): 1%
  Population Membrane Permeable-Phenotype (%): 0%
  Population Mitochondria Different-Phenotype (%): 4%
  Population Mitotic Cells (%): 56%
  Population Normal (%): 98%
  Population Pyknosed Nuclei (%): 13%
  Population Tubulin-Different-Phenotype (%): 25%
  Total Cell Count: 177
[2]
  Population Apoptotic (%): 51%
  Population Fragmented Nuclei (%): 22%
  Population Healthy Nuclei (%): 57%
  Population Hoechst High Intensity Objects (%): 7%
  Population Membrane Permeable-Phenotype (%): 8%
  Population Mitochondria Different-Phenotype (%): 6%
  Population Mitotic Cells (%): 48%
  Population Normal (%): 92%
  Population Pyknosed Nuclei (%): 20%
  Population Tubulin-Different-Phenotype (%): 46%
  Total Cell Count: 155
[3]
  Population Apoptotic (%): 47%
  Population Fragmented Nuclei (%): 27%
  Population Healthy Nuclei (%): 58%
  Population Hoechst High Intensity Objects (%): 2%
  Population Membrane Permeable-Phenotype (%): 0%
  Population Mitochondria Different-Phenotype (%): 14%
  Population Mitotic Cells (%): 52%
  Population Normal (%): 97%
  Population Pyknosed Nuclei (%): 14%
  Population Tubulin-Different-Phenotype (%): 45%
  Total Cell Count: 247
[4]
  Population Apoptotic (%): 40%
  Population Fragmented Nuclei (%): 19%
  Population Healthy Nuclei (%): 47%
  Population Hoechst High Intensity Objects (%): 7%
  Population Membrane Permeable-Phenotype (%): 7%
  Population Mitochondria Different-Phenotype (%): 6%
  Population Mitotic Cells (%): 59%
  Population Normal (%): 92%
  Population Pyknosed Nuclei (%): 32%
  Population Tubulin-Different-Phenotype (%): 58%
  Total Cell Count: 178
[5]
  Population Apoptotic (%): 30%
  Population Fragmented Nuclei (%): 9%
  Population Healthy Nuclei (%): 78%
  Population Hoechst High Intensity Objects (%): 1%
  Population Membrane Permeable-Phenotype (%): 2%
  Population Mitochondria Different-Phenotype (%): 6%
  Population Mitotic Cells (%): 70%
  Population Normal (%): 98%
  Population Pyknosed Nuclei (%): 12%
  Population Tubulin-Different-Phenotype (%): 30%
  Total Cell Count: 163
[6]
  Population Apoptotic (%): 44%
  Population Fragmented Nuclei (%): 26%
  Population Healthy Nuclei (%): 54%
  Population Hoechst High Intensity Objects (%): 5%
  Population Membrane Permeable-Phenotype (%): 5%
  Population Mitochondria Different-Phenotype (%): 3%
  Population Mitotic Cells (%): 55%
  Population Normal (%): 94%
  Population Pyknosed Nuclei (%): 18%
  Population Tubulin-Different-Phenotype (%): 47%
  Total Cell Count: 154
[7]
  Population Apoptotic (%): 51%
  Population Fragmented Nuclei (%): 28%
  Population Healthy Nuclei (%): 62%
  Population Hoechst High Intensity Objects (%): 1%
  Population Membrane Permeable-Phenotype (%): 1%
  Population Mitochondria Different-Phenotype (%): 10%
  Population Mitotic Cells (%): 48%
  Population Normal (%): 98%
  Population Pyknosed Nuclei (%): 9%
  Population Tubulin-Different-Phenotype (%): 47%
  Total Cell Count: 284
[8]
  Population Apoptotic (%): 36%
  Population Fragmented Nuclei (%): 29%
  Population Healthy Nuclei (%): 50%
  Population Hoechst High Intensity Objects (%): 9%
  Population Membrane Permeable-Phenotype (%): 6%
  Population Mitochondria Different-Phenotype (%): 6%
  Population Mitotic Cells (%): 63%
  Population Normal (%): 90%
  Population Pyknosed Nuclei (%): 20%
  Population Tubulin-Different-Phenotype (%): 66%
  Total Cell Count: 198
[9]
  Population Apoptotic (%): 60%
  Population Fragmented Nuclei (%): 17%
  Population Healthy Nuclei (%): 68%
  Population Hoechst High Intensity Objects (%): 4%
  Population Membrane Permeable-Phenotype (%): 0%
  Population Mitochondria Different-Phenotype (%): 3%
  Population Mitotic Cells (%): 39%
  Population Normal (%): 95%
  Population Pyknosed Nuclei (%): 13%
  Population Tubulin-Different-Phenotype (%): 31%
  Total Cell Count: 175
[10]
  Population Apoptotic (%): 42%
  Population Fragmented Nuclei (%): 34%
  Population Healthy Nuclei (%): 56%
  Population Hoechst High Intensity Objects (%): 3%
  Population Membrane Permeable-Phenotype (%): 2%
  Population Mitochondria Different-Phenotype (%): 5%
  Population Mitotic Cells (%): 57%
  Population Normal (%): 96%
  Population Pyknosed Nuclei (%): 9%
  Population Tubulin-Different-Phenotype (%): 44%
  Total Cell Count: 155
[11]
  Population Apoptotic (%): 80%
  Population Fragmented Nuclei (%): 22%
  Population Healthy Nuclei (%): 69%
  Population Hoechst High Intensity Objects (%): 4%
  Population Membrane Permeable-Phenotype (%): 0%
  Population Mitochondria Different-Phenotype (%): 7%
  Population Mitotic Cells (%): 19%
  Population Normal (%): 95%
  Population Pyknosed Nuclei (%): 8%
  Population Tubulin-Different-Phenotype (%): 62%
  Total Cell Count: 272
[12]
  Population Apoptotic (%): 37%
  Population Fragmented Nuclei (%): 36%
  Population Healthy Nuclei (%): 47%
  Population Hoechst High Intensity Objects (%): 6%
  Population Membrane Permeable-Phenotype (%): 11%
  Population Mitochondria Different-Phenotype (%): 2%
  Population Mitotic Cells (%): 62%
  Population Normal (%): 94%
  Population Pyknosed Nuclei (%): 15%
  Population Tubulin-Different-Phenotype (%): 57%
  Total Cell Count: 200

## COc1ccc2[nH]c(I)c(CCNC(C)=O)c2c1 [IODOMELATONIN]
[1]
  Population Apoptotic (%): 53%
  Population Fragmented Nuclei (%): 15%
  Population Healthy Nuclei (%): 64%
  Population Hoechst High Intensity Objects (%): 2%
  Population Membrane Permeable-Phenotype (%): 4%
  Population Mitochondria Different-Phenotype (%): 4%
  Population Mitotic Cells (%): 46%
  Population Normal (%): 97%
  Population Pyknosed Nuclei (%): 19%
  Population Tubulin-Different-Phenotype (%): 28%
  Total Cell Count: 137
[2]
  Population Apoptotic (%): 32%
  Population Fragmented Nuclei (%): 23%
  Population Healthy Nuclei (%): 60%
  Population Hoechst High Intensity Objects (%): 5%
  Population Membrane Permeable-Phenotype (%): 7%
  Population Mitochondria Different-Phenotype (%): 3%
  Population Mitotic Cells (%): 68%
  Population Normal (%): 94%
  Population Pyknosed Nuclei (%): 15%
  Population Tubulin-Different-Phenotype (%): 33%
  Total Cell Count: 173
[3]
  Population Apoptotic (%): 35%
  Population Fragmented Nuclei (%): 14%
  Population Healthy Nuclei (%): 64%
  Population Hoechst High Intensity Objects (%): 2%
  Population Membrane Permeable-Phenotype (%): 2%
  Population Mitochondria Different-Phenotype (%): 6%
  Population Mitotic Cells (%): 64%
  Population Normal (%): 97%
  Population Pyknosed Nuclei (%): 21%
  Population Tubulin-Different-Phenotype (%): 20%
  Total Cell Count: 148
[4]
  Population Apoptotic (%): 30%
  Population Fragmented Nuclei (%): 38%
  Population Healthy Nuclei (%): 44%
  Population Hoechst High Intensity Objects (%): 3%
  Population Membrane Permeable-Phenotype (%): 5%
  Population Mitochondria Different-Phenotype (%): 0%
  Population Mitotic Cells (%): 69%
  Population Normal (%): 96%
  Population Pyknosed Nuclei (%): 17%
  Population Tubulin-Different-Phenotype (%): 43%
  Total Cell Count: 157
[5]
  Population Apoptotic (%): 62%
  Population Fragmented Nuclei (%): 16%
  Population Healthy Nuclei (%): 63%
  Population Hoechst High Intensity Objects (%): 0%
  Population Membrane Permeable-Phenotype (%): 0%
  Population Mitochondria Different-Phenotype (%): 7%
  Population Mitotic Cells (%): 37%
  Population Normal (%): 99%
  Population Pyknosed Nuclei (%): 20%
  Population Tubulin-Different-Phenotype (%): 27%
  Total Cell Count: 134
[6]
  Population Apoptotic (%): 57%
  Population Fragmented Nuclei (%): 26%
  Population Healthy Nuclei (%): 57%
  Population Hoechst High Intensity Objects (%): 5%
  Population Membrane Permeable-Phenotype (%): 6%
  Population Mitotic Cells (%): 42%
  Population Normal (%): 94%
  Population Pyknosed Nuclei (%): 15%
  Population Tubulin-Different-Phenotype (%): 39%
  Total Cell Count: 176
[7]
  Population Apoptotic (%): 35%
  Population Fragmented Nuclei (%): 16%
  Population Healthy Nuclei (%): 58%
  Population Hoechst High Intensity Objects (%): 2%
  Population Membrane Permeable-Phenotype (%): 1%
  Population Mitochondria Different-Phenotype (%): 4%
  Population Mitotic Cells (%): 64%
  Population Normal (%): 97%
  Population Pyknosed Nuclei (%): 24%
  Population Tubulin-Different-Phenotype (%): 30%
  Total Cell Count: 143
[8]
  Population Apoptotic (%): 24%
  Population Fragmented Nuclei (%): 38%
  Population Healthy Nuclei (%): 41%
  Population Hoechst High Intensity Objects (%): 4%
  Population Membrane Permeable-Phenotype (%): 10%
  Population Mitochondria Different-Phenotype (%): 1%
  Population Mitotic Cells (%): 75%
  Population Normal (%): 95%
  Population Pyknosed Nuclei (%): 20%
  Population Tubulin-Different-Phenotype (%): 40%
  Total Cell Count: 149
[9]
  Population Apoptotic (%): 76%
  Population Fragmented Nuclei (%): 16%
  Population Healthy Nuclei (%): 64%
  Population Hoechst High Intensity Objects (%): 3%
  Population Membrane Permeable-Phenotype (%): 0%
  Population Mitochondria Different-Phenotype (%): 4%
  Population Mitotic Cells (%): 23%
  Population Normal (%): 96%
  Population Pyknosed Nuclei (%): 18%
  Population Tubulin-Different-Phenotype (%): 22%
  Total Cell Count: 147
[10]
  Population Apoptotic (%): 42%
  Population Fragmented Nuclei (%): 30%
  Population Healthy Nuclei (%): 55%
  Population Hoechst High Intensity Objects (%): 4%
  Population Membrane Permeable-Phenotype (%): 5%
  Population Mitochondria Different-Phenotype (%): 0%
  Population Mitotic Cells (%): 57%
  Population Normal (%): 95%
  Population Pyknosed Nuclei (%): 13%
  Population Tubulin-Different-Phenotype (%): 40%
  Total Cell Count: 163
[11]
  Population Apoptotic (%): 60%
  Population Fragmented Nuclei (%): 29%
  Population Healthy Nuclei (%): 56%
  Population Hoechst High Intensity Objects (%): 7%
  Population Membrane Permeable-Phenotype (%): 1%
  Population Mitochondria Different-Phenotype (%): 1%
  Population Mitotic Cells (%): 40%
  Population Normal (%): 92%
  Population Pyknosed Nuclei (%): 13%
  Population Tubulin-Different-Phenotype (%): 22%
  Total Cell Count: 159
[12]
  Population Apoptotic (%): 38%
  Population Fragmented Nuclei (%): 48%
  Population Healthy Nuclei (%): 38%
  Population Hoechst High Intensity Objects (%): 2%
  Population Membrane Permeable-Phenotype (%): 10%
  Population Mitochondria Different-Phenotype (%): 5%
  Population Mitotic Cells (%): 61%
  Population Normal (%): 98%
  Population Pyknosed Nuclei (%): 12%
  Population Tubulin-Different-Phenotype (%): 57%
  Total Cell Count: 150
